KCC2 mod = KCC2 cotransporter modulators, thallium flux, primary screen, cell-based, HEK293 KCC2, FluoZin-2 fluorescence, MLSMR; Solute carrier family 12 member 5 (Homo sapiens), Q9H2X9; KCC2 cells, thallium flux FluoZin-2 fluorescence; B-score of Tl+ flux slope (higher = more flux/activation; lower = inhibition) at 10 µM; actives 2.2% (n = 190,000);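 active = thallium flux slope and its plate-corrected score both differing from the plate sample mean at a set confidence after two filtering rounds, in either direction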;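 also: slope of fluorescence scaled to starting intensity during 10 to 20 s after thallium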
NPY2 pot ag = NPY-Y2 potentiators or agonists, primary screen, cell-based; actives 0.45% (n = 220,000); Neuropeptide Y receptor type 2 (Homo sapiens), P49146; AID 1359, 2008; activation, % at 3.6 µM; cells expressing NPY-Y2, potentiator/agonist read-out; in the data active = activation above about 27%;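 also: cells stimulated with NPY near EC25 plus isoproterenol at EC100; 0% = vehicle plus submaximal agonist and 100% = vehicle plus saturating agonist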
Target sequence (P49146 whole entry, looked up): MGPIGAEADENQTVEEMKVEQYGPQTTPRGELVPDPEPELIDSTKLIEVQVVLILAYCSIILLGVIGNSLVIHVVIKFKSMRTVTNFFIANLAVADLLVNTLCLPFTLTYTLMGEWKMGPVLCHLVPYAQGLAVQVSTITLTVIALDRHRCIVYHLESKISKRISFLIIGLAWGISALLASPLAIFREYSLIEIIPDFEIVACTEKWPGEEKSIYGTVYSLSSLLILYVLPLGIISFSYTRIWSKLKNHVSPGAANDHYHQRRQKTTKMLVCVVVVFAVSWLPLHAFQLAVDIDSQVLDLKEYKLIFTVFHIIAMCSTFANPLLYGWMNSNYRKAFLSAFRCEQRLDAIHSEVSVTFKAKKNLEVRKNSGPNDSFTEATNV
Furin inh = human furin inhibitors, primary screen, biochemical, fluorescence intensity. purified furin, fluorogenic substrate cleavage. inhibition, % at 20 µM or 30 µM. P09958. actives 0.061% (n = 220,000); in the data active = inhibition above about 25%
NPY Y1 blocker = NPY-Y1 receptor antagonists, primary screen, cell-based. inhibition, % at 3.6 µM. AID 1040, 2008. Neuropeptide Y receptor type 1 (Homo sapiens), P25929. HEK293-CNG Y1 cells, membrane potential fluorescence; NPY at EC95, then isoproterenol. actives 1% (n = 200,000);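 active = inhibition above the campaign mean inhibition of all tested compounds plus 3 SD, cut at about 20% in these data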;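 also: 0% = DMSO wells given NPY plus isoproterenol and 100% = isoproterenol alone without NPY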
Target sequence (P25929 whole entry, looked up): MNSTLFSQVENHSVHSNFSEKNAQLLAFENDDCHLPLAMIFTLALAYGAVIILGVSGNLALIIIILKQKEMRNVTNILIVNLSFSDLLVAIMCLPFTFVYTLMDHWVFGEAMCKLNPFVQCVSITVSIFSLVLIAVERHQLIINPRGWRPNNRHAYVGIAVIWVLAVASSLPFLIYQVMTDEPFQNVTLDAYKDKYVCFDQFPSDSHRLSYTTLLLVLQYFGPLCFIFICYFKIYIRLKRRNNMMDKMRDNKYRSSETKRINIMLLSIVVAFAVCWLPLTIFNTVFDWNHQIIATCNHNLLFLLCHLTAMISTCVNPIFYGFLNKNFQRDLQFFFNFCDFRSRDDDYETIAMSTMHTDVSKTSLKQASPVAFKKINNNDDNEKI
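Material: Y1- and CNG-channel-expressing HEK293 cells / Probe or stimulus: NPY 25 nM then isoproterenol 1 µM plus Ro 20-1724 25 µM / Doses: 3.6 µM single dose, DMSO 0.4% / Schedule: compound incubation 1 h at room temperature, readout 45 min post-stimulation / Signal: membrane potential fluorescence / Benchmarks: isoproterenol-only wells as full block versus NPY-plus-isoproterenol wells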
NPY-Y2 antag = NPY-Y2 receptor antagonists, primary screen, cell-based. Neuropeptide Y receptor type 2 (Homo sapiens), P49146. NPY-Y2 expressing cells, antagonist mode. inhibition, % at 2.7 µM. actives 0.99% (n = 140,000). AID 793, 2007; in the data active = inhibition above about 17%;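 also: 0% = vehicle with agonist challenge and 100% = reference antagonist with challenge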
NPY-Y1 PAM-ag = NPY-Y1 receptor potentiators or agonists, primary screen, cell-based; activation, % at 3.6 µM; actives 0.37% (n = 220,000); AID 1304, 2008; NPY-Y1 expressing cells, potentiator/agonist activation; Neuropeptide Y receptor type 1 (Homo sapiens), P25929; in the data active = activation above about 33%, passing the limit was not always enough;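 also: cells stimulated with NPY at EC10 then isoproterenol at EC100; 0% = low agonist plus stimulus and 100% = saturating agonist plus stimulus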
The depositor's hits bear a star; i = inactive; · = no result shown. The list is not random: actives were taken first. Their share in the collection is about 3.7%.

SMILES | KCC2 mod | NPY2 pot ag | Furin inh | NPY Y1 blocker | NPY-Y2 antag | NPY-Y1 PAM-ag
c1ccc(CN2CCC(Nc3nc(-c4cccs4)nc4ccccc34)CC2)cc1 | -0.85 | 29.2 | -12.3 | 21.1* | · | 4.3
CCSc1nnc2ccc(-c3ccco3)nn12 | -0.776 | 15.1 | -21.3 | -1.4 | · | 3.0
N#CCC(CNc1ncc(C(F)(F)F)cc1Cl)OC(=O)c1ccc(Cl)cc1Cl (configuration not stated) | · | -16.7 | -12.7 | 5.1 | 1.0 | -53.2
CCC1(CC)NC(=O)N(CC(=O)Nc2sc3c(c2C(N)=O)CCC3)C1=O | · | 3.0 | -4.2 | 0.0 | 1.0 | -12.3
N#CC1=C(N)NC(SCc2ccc(Cl)cc2)=C(C#N)C12CCCCC2 | -1.84 | 16.1 | -11.3 | -8.9 | -3.8 | 29.2
Fc1ccccc1Nc1n[nH]c(=S)s1 | -3.54 | -21.6 | -23.6 | 12.9 | · | -13.7
CCOC(=O)c1c(C)[nH]c(C(=O)C(C)Sc2ccc(Cl)cc2)c1C (configuration not stated) | -0.57 | -25.5 | 5.7 | 84.0* | 34.2* | -31.8
CCC(=O)N1CCN(c2ccccc2NC(=O)Cc2ccccc2)CC1 | · | -16.7 | -13.4 | 24.0* | 16.4 | -17.2
Cc1ccccc1C(=O)N/N=C/c1ccc([N+](=O)[O-])s1 | 5.25* | 0.7 | -0.3 | 2.1 | -1.0 | 3.0
S=c1[nH]nc(-c2ccco2)n1/N=C/c1c(Cl)cccc1Cl | 1.88 | 7.1 | -24.3 | · | · | 4.2
O=C(COc1cccc2ccccc12)NNC(=O)c1cnccn1 | -0.2 | -0.4 | -36.2 | 0.5 | 2.6 | -1.7
Cn1c(SCC(=O)c2cc3ccccc3o2)nnc1-c1ccccc1 | -7.24* | 1.7 | -20.1 | 5.1 | 6.3 | -7.8
CC(=O)Nc1nc2ccc(-c3nc4ccccc4o3)cc2s1 | -0.373 | 37.4* | -27.4 | -14.7 | -5.9 | 46.2*
CCCNC(=O)C(=O)NCCC1=CCCCC1 | -0.106 | -9.7 | -14.3 | -3.6 | -0.3 | 30.4
COC(=O)c1cc(-c2ccc(OC)cc2)on1 | -3.55 | -17.5 | -7.6 | 12.6 | · | -56.4
O=C(O)COc1ccc2c(-c3ccccc3)cc(=O)oc2c1 | 0.00552 | -41.0 | -0.5 | 20.1* | 6.9 | -22.6
O=C(COc1ccccc1)NC1CCSC1=O (configuration not stated) | 0.287 | 5.2 | -20.4 | 0.7 | · | 5.5
Cc1ccc2sc(N(CCCN(C)C)C(=O)c3nc4ccccc4s3)nc2c1C | 1.44 | -6.9 | -11.9 | 7.4 | · | -17.1
CCOc1cccc(C(=O)Nc2ccccc2N2CCN(C(=O)C(C)C)CC2)c1 | · | -9.9 | -14.5 | 21.1* | 21.1* | -9.3
COC(=O)c1[nH]c2ccccc2c1NC(=O)CN1CCC(C(N)=O)(N2CCCCC2)CC1 | 0.305 | 7.1 | 28.1* | -8.0 | 0.2 | -11.5
COc1cccc(C(=O)NC(=S)Nc2ccc3c4c(cccc24)CC3)c1 | 5.01* | -11.6 | -9.5 | 14.5 | 3.3 | -58.4
O=C(NCC1CCCO1)c1cccc(S(=O)(=O)NCc2ccccc2)c1 (configuration not stated) | -0.407 | -0.5 | -11.8 | -1.9 | · | -1.3
NC(=S)NNC(=O)COc1ccccc1O | -0.221 | -3.5 | -24.4 | · | · | 1.8
O=C(NC(=S)N1CCCc2ccccc21)c1ccc(Cl)cc1 | 56.5* | -11.2 | -1.0 | 11.1 | 6.8 | -57.8
Cc1ccc(NC(=O)c2ccc(Cl)c(N3C(=O)C=CC3=O)c2)cc1 | -1.4 | -3.1 | -6.2 | 5.0 | -1.4 | 26.7
SMILES | KCC2 mod | NPY2 pot ag | Furin inh | NPY Y1 blocker | NPY-Y2 antag | NPY-Y1 PAM-ag
O=C(NC(=S)Nn1cnc2c(cnn2-c2ccccc2)c1=O)c1ccc(Oc2ccccc2)cc1 | 17.9* | -5.8 | -5.1 | 3.9 | 8.1 | -1.9
O=C(CCc1nnc(COc2ccccc2)o1)NCc1ccc(Cl)s1 | -1.2 | -2.8 | -13.1 | -2.1 | · | 1.1
O=C(CCN1C(=O)c2ccccc2S1(=O)=O)Nc1cccc2ccccc12 | -2.65 | -1.8 | -21.4 | -0.2 | · | 5.0
COC(=O)c1cn(Cc2ccccn2)c(=O)c2ccccc12 | -0.196 | 9.4 | -20.3 | 5.8 | · | -6.5
CCc1ccc2c(CN3CCc4ccccc43)cc(=O)oc2c1 | -0.0295 | -9.2 | -17.6 | 21.9* | 22.5* | -2.4
CC(C)(C)NS(=O)(=O)c1cc(C(=O)Nc2sccc2C#N)ccc1Cl | -1.07 | 7.5 | -12.2 | 2.8 | 0.9 | -5.3
Cc1nn(-c2ccccc2)c(N)c1Sc1ccccc1[N+](=O)[O-] | -0.422 | 4.4 | -26.3 | -4.1 | 1.1 | -23.5
COc1ccc(NC(=O)C2=C(C)C(=O)OC23CCC(C)CC3)cc1Cl (configuration not stated) | 1.37 | 58.5* | -10.1 | -5.6 | -0.5 | 48.4*
COc1ccc(S(=O)(=O)Nc2cc(C(C)C)c(O)cc2C)cc1 | -0.425 | 16.4 | 29.9* | -4.4 | -0.3 | -1.4
CCN(CC)CCCn1c(=S)[nH]c2ncccc2c1=O | 1.21 | -1.1 | -12.7 | 3.3 | 1.0 | -5.8
CC(O)CNCCNCc1c(OCc2ccccc2)ccc2ccccc12 (configuration not stated) | -0.799 | -40.7 | -32.0 | 95.8* | 37.7* | -116.0
CN1C=CC=C/C1=C1\SC(=S)N(C2CCCCC2)C1=O | -0.0504 | 105.8* | 14.3 | -10.3 | -1.5 | 113.7*
Cc1ccc(OCCN2C(=O)CSC2=O)cc1 | -0.328 | 0.0 | -23.6 | 0.3 | 3.6 | -18.8
Cc1cc(-c2csc3nc[nH]c(=S)c23)cc(C)c1C | 85.1* | -9.6 | -23.8 | 1.2 | · | 11.9
Fc1ccc2nc(Nc3nc4c(F)cc(F)cc4s3)sc2c1 | 17.5* | 1.2 | -19.8 | -0.7 | 8.2 | 19.0
CCc1ccc(OCCn2cccn2)cc1 | -0.41 | 5.9 | -19.6 | -2.2 | · | 11.2
CCCC(c1nnnn1CCOC)N1CCN(c2nc3ccccc3s2)CC1 (configuration not stated) | -1.44 | -7.3 | -8.1 | 4.2 | · | -2.1
O=C(c1ccco1)N1CCN(c2ccc([N+](=O)[O-])c(N3CCOCC3)c2)CC1 | 0.858 | 11.2 | -16.8 | -4.4 | · | 16.1
O=C(CNC(=S)N(Cc1ccccc1F)C1CCCCC1)NCC1CCCO1 (configuration not stated) | 1.85 | -3.3 | -13.2 | -0.4 | · | 10.4
O=C(CN1C2=NCCN2c2ccccc21)C12CC3CC(CC(C3)C1)C2 | 0.568 | -33.3 | -28.7 | 67.3* | 48.8* | -97.0
COc1ccc(Nc2ncnc3scc(-c4ccc(OC)cc4)c23)cc1 | -1.2 | 0.5 | 1.4 | 20.7* | 31.8* | -55.2
Cc1cc(C)c2nc(N3CCN(C)CC3)c(C#N)cc2c1 | · | -47.9 | -27.1 | 52.1* | 25.7* | -86.2
O=C(CSc1nnc(-c2ccccc2)n1-c1ccccc1)c1cccs1 | -0.441 | 31.1* | -23.6 | -2.4 | 4.7 | 49.1*
CCOc1ccc(N2C(=O)CC(NCCNc3ccc(C(=O)c4cccs4)cc3)C2=O)cc1 (configuration not stated) | -0.569 | 4.7 | -1.1 | 0.6 | · | -8.9
